Source: ChEMBL document CHEMBL2321761, “Discovery of novel dual inhibitors of the wild-type and the most prevalent drug-resistant mutant, S31N, of the M2 proton channel from influenza A virus” (J Med Chem, 2013)

tested on: Influenza A virus; experiment: Inhibition of Influenza A virus wild type M2 proton channel expressed in Xenopus laevis oocyte at 100 uM after 2 mins by two-electrode […] clamp assay
How it was run: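 Full-length AM2 (WT) was expressed in Xenopus oocyte membranes and recorded by two-electrode voltage clamp during low-pH activation. Percent inhibition was read after only 2 min of exposure, before equilibrium was reached. IC50 values from this read-out are apparent kinetic values, not equilibrium dissociation constants.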

SMILES | inhibition
COc1ccc(CNC23CC4CC(CC(C4)C2)C3)c(OC)c1 | 16%
Oc1cccc(CNC23CC4CC(CC(C4)C2)C3)c1 | 88%
O=[N+]([O-])c1ccccc1CNC12CC3CC(CC(C3)C1)C2 | 48%
CC(=O)Nc1ccc(CNC23CC4CC(CC(C4)C2)C3)cc1 | 3%
Oc1ccc(CNC23CC4CC(CC(C4)C2)C3)c(O)c1 | 64%
Oc1ccc(CNC23CC4CC(CC(C4)C2)C3)cc1O | 44%
C[C@@H]1[C@@H](/N=C/c2ccc(O)cc2)C[C@H]2C[C@@H]1C2(C)C | 91%
CS(=O)(=O)c1ccc(CNC23CC4CC(CC(C4)C2)C3)cc1 | 45%
c1cc(-c2nnn[nH]2)ccc1CNC12CC3CC(CC(C3)C1)C2 | 6%
N#Cc1ccc(CNC23CC4CC(CC(C4)C2)C3)cc1 | 36%
COc1ccc(COC23CC4CC(CC(C4)C2)C3)cc1 | 51%
COc1cc(CNC23CC4CC(CC(C4)C2)C3)ccc1O | 76%
c1ccc(CNC23CC4CC(CC(C4)C2)C3)nc1 | 12%
Oc1cc(F)ccc1CNC12CC3CC(CC(C3)C1)C2 | 87%
COc1ccccc1CNC12CC3CC(CC(C3)C1)C2 | 22%
C[S+]([O-])c1ccc(CNC23CC4CC(CC(C4)C2)C3)cc1 (stereo unspecified) | 2%
c1ccc(CNC23CC4CC(CC(C4)C2)C3)cc1 | 77%
Oc1ccc(CNC23CC4CC(CC(C4)C2)C3)c(Cl)c1 | 78%
COC(=O)[C@H](Cc1cnc[nH]1)NCC12CC3CC(CC(C3)C1)C2 | 27%
Oc1ccc(CNC23CC4CC(CC(C4)C2)C3)cc1F | 65%
NC(=O)c1ccc(CNC23CC4CC(CC(C4)C2)C3)cc1 | 7%
CC(C)(C)OC(=O)Nc1ccc(CNC23CC4CC(CC(C4)C2)C3)cc1 | 13%
O=[N+]([O-])c1ccc(CNC23CC4CC(CC(C4)C2)C3)cc1 | 49%

SMILES | inhibition
Nc1ccc(CNC23CC4CC(CC(C4)C2)C3)cc1 | 31%
CC(=O)c1ccc(CNC23CC4CC(CC(C4)C2)C3)cc1 | 2%
Oc1ccc(CNC23CC4CC(CC(C4)C2)C3)cc1Cl | 78%
Oc1ccc(CNC23CC4CC(CC(C4)C2)C3)cc1 | 67%
OCc1ccc(CNC23CC4CC(CC(C4)C2)C3)cc1 | 26%
c1cn(-c2ccc(CNC34CC5CC(CC(C5)C3)C4)cc2)cn1 | 4%
c1cc2c(cc1CNC13CC4CC(CC(C4)C1)C3)OCO2 | 54%
c1cc2cn[nH]c2cc1CNC12CC3CC(CC(C3)C1)C2 | 79%
COc1ccc(CNC23CC4CC(CC(C4)C2)C3)c(O)c1 | 56%
COc1ccc(CNC23CC4CC(CC(C4)C2)C3)cc1 | 43%
O=[N+]([O-])c1cc(CNC23CC4CC(CC(C4)C2)C3)ccc1O | 66%
OC1CCC(CNC23CC4CC(CC(C4)C2)C3)CC1 (racemic) | 16%
c1cnn(-c2ccc(CNC34CC5CC(CC(C5)C3)C4)cc2)c1 | 4%
COc1ccc(CN(C)C23CC4CC(CC(C4)C2)C3)cc1 | 34%
c1nc2cc(CNC34CC5CC(CC(C5)C3)C4)ccc2[nH]1 | 26%
Fc1ccc(CNC23CC4CC(CC(C4)C2)C3)cc1 | 77%
Oc1ccc(/C=N/C23CC4CC(CC(C4)C2)C3)cc1 | 81%
COc1cc(O)ccc1CNC12CC3CC(CC(C3)C1)C2 | 0%
c1cc(CNC23CC4CC(CC(C4)C2)C3)ccn1 | 6%
COc1ccc(CNC23CC4CC(CC(C4)C2)C3)cc1O | 46%
Oc1ccccc1CNC12CC3CC(CC(C3)C1)C2 | 81%
NCc1ccc(CNC23CC4CC(CC(C4)C2)C3)cc1 | 3%
c1cc(CNC23CC4CC(CC(C4)C2)C3)co1 | 73%
